The text below walks through data of ChEMBL document CHEMBL1122130, “Nonsteroidal antiinflammatory agents. 1. 10,11-Dihydro-11-oxodibenz[b, f]oxepinacetic acids and related compounds” (J Med Chem, 1982).

What is called ED50 is the midpoint of the dose-response relation. Low values mean greater potency, high ones weaker potency. Broadly, the LD50 is the dose expected to kill half of the subjects tested. Read a low LD50 as greater toxicity.

For series [1], the system named is Rattus norvegicus. In words: Effective dose for antiinflammatory activity in carrageenan paw edema assay in rats after oral administration. Type of series: functional. The essentials: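 Male Wistar rats (120-150 g; 5-10 per dose) were dosed orally in 0.5% aqueous tragacanth. Edema was induced by subcutaneous injection of 1% aqueous carrageenan into the left hind paw.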
(In general: Carrageenan injected into the paw causes an acute inflammation.)

Another series is filed under the species Mus musculus. In words: Effective dose for analgesic activity in mice. Type of series: functional. The method, boiled down:
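Female ddN mice (18-22 g; 5-15 per dose) received compound in 0.5% aqueous tragacanth. Writhing was induced by intraperitoneal 0.03% phenylquinone, and writhes were counted over 15 min. ED50 was calculated by Litchfield–Wilcoxon.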

Series [2] in a line: Lethal dose determined in rats when administered perorally. Type of series: toxicity, organism-based. As to conditions: rat, in vivo, po. The method, boiled down: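 Male Wistar rats (150-230 g), dosed orally with compound dissolved or suspended in 0.5% aqueous tragacanth. LD50 taken from mortality over 7 days and calculated by the Litchfield-Wilcoxon method.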
Series [3] concerns Rattus norvegicus. Briefly: Compound was evaluated for the induction no of gastric ulcers in rats when administered perorally. Format: functional, Stomach. The essentials:
(§1)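 Male Wistar rats were fasted 24 h and given compound once orally in 0.5% aqueous tragacanth. Stomachs were removed 6 h later and examined macroscopically. UD50 (dose causing ulcers in 50% of rats) was taken from each compound's regression line.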

Series [4] deals with Rattus norvegicus. In words: Compound was evaluated for the induction of gastric ulcers in rats after oral administration. Format: functional. Conditions: Stomach. The essentials:
as §1

The species named for series [5] is Rattus norvegicus. In words: Analgesic activity measured as silver nitrate induced arthritic pain in rats. Format: functional. The method, boiled down:
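Pain in the arthritic rat paw was provoked with silver nitrate. Compounds were given in 0.5% aqueous tragacanth, and ED50 was calculated by the Litchfield–Wilcoxon method.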

For series [6], the species on record is Rattus norvegicus. In words: Antipyretic activity measured as yeast induced fever assay in rats. Format: functional. The method, boiled down: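 Male Wistar rats (350-500 g); hyperthermia induced by subcutaneous injection of 15% yeast suspension. Test compounds dissolved or suspended in 0.5% aqueous tragacanth and administered. ED50 calculated by the Litchfield–Wilcoxon method.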

In series [7] the test system is Rattus norvegicus. In words: compound was evaluated for the induction no of gastric ulcers in rats when administered perorally. Format: functional, Stomach. The method, boiled down: as §1

Turning to `O=C(O)Cc1ccc2c(c1)C(=O)Cc1cc(F)ccc1O2`, the ED50 was not below 80 mg/kg with Rattus norvegicus [1] and more than 100 mg/kg in the series filed under Mus musculus.

As to `O=C(O)Cc1ccc2c(c1)C=Cc1ccc(Cl)cc1O2`, the ED50 was 61.4 mg/kg in the series on Rattus norvegicus [1] and 9.53 mg/kg in the series filed under Mus musculus.

Regarding `O=C(O)Cc1ccc2c(c1)C(O)Cc1cc(F)ccc1O2` (stereo not given), the results for the ED50 with Rattus norvegicus [1] and in the series filed under Mus musculus were more than 80 mg/kg and more than 100 mg/kg, respectively.

With `O=C(O)Cc1ccc2c(c1)Oc1ccccc1NC2=O`, the ED50 in the series on Rattus norvegicus [1] was more than 80 mg/kg; in the series filed under Mus musculus it was more than 100 mg/kg.

In the case of `O=C(O)Cc1ccc2c(c1)C(O)Cc1cc(Cl)ccc1O2` (stereo not given), the ED50 is more than 80 mg/kg in the series with Rattus norvegicus [1] and more than 100 mg/kg in the series filed under Mus musculus.

Turning to `O=C(O)Cc1ccc2c(c1)Oc1ccccc1CC2=O`, the results for the ED50 with Rattus norvegicus [1] and in the series filed under Mus musculus were 56.9 mg/kg and not below 100 mg/kg, respectively.

Take `Cc1ccc2c(c1)CC(=O)c1cc(C(C)C(=O)O)ccc1S2` (stereo not given): the LD50 in series [2] was more than 100 mg/kg. This compound registered an ED50 in the series filed under Mus musculus of 3.1 mg/kg. The same compound had a UD50 in the series on Rattus norvegicus [3] of 11.3 mg/kg.

`O=C(O)Cc1ccc2c(c1)C(O)Cc1ccccc1O2` (stereo not given): the median effective dose (ED50) in the series on Rattus norvegicus [1] is 24.3 mg/kg; in the series filed under Mus musculus, 44.6 mg/kg.

For `Cc1ccc2c(c1)C=Cc1cc(CC(=O)O)ccc1O2`, the results for the ED50 in the series on Rattus norvegicus [1] and in the series filed under Mus musculus were more than 80 mg/kg and more than 100 mg/kg, respectively.

Take `O=C(O)Cc1ccc2c(c1)C(=O)Cc1cc(Cl)ccc1O2`: the ED50 in the series on Rattus norvegicus [1] was not below 80 mg/kg; in the series filed under Mus musculus, not below 100 mg/kg.

Consider `Cc1ccc2c(c1)CC(O)c1cc(CC(=O)O)ccc1O2` (stereo not given), for which the ED50 in the series on Rattus norvegicus [1] was more than 80 mg/kg; in the series filed under Mus musculus, more than 100 mg/kg.

As for `O=C(O)Cc1ccc2c(c1)C(=O)Cc1ccccc1O2`, the ED50 in the series on Rattus norvegicus [1] turned out to be 10.8 mg/kg; in the series filed under Mus musculus, 34.4 mg/kg.

Consider `CC(C(=O)O)c1ccc2c(c1)C(=O)Cc1ccccc1O2` (stereo not given), for which it took a dose of 17.8 mg/kg to reach the 50% effect level in the series listed under Mus musculus (ED50).

In the case of `CC(C(=O)O)c1ccc2c(c1)C(=O)Nc1ccccc1O2` (stereo not given), the values for the ED50 in the series on Rattus norvegicus [1] and in the series filed under Mus musculus were more than 80 mg/kg and more than 100 mg/kg, respectively.

For the compound `O=C(O)Cc1ccc2c(c1)C=Cc1ccccc1O2`, the ED50 is 28.3 mg/kg with Rattus norvegicus [1] and more than 100 mg/kg in the series filed under Mus musculus.

In turn, `Cc1ccc2c(c1)CC(=O)c1cc(CC(=O)O)ccc1O2` registered an ED50 in the series listed under Mus musculus of 13.8 mg/kg.

As to `O=C(O)Cc1ccc2c(c1)C=Cc1cc(Cl)ccc1O2`, the ED50 is more than 80 mg/kg in the series on Rattus norvegicus [1] and more than 100 mg/kg in the series filed under Mus musculus.

Take `O=C(O)Cc1ccc2c(c1)C(=O)Cc1ccc(Cl)cc1O2`: the ED50 was not below 80 mg/kg in the series on Rattus norvegicus [1] and more than 100 mg/kg in the series listed under Mus musculus.

In the case of `O=C(O)Cc1ccc2c(c1)C(=O)Nc1ccccc1O2`, the values for the ED50 in the series with Rattus norvegicus [1] and in the series listed under Mus musculus were more than 80 mg/kg and more than 100 mg/kg, respectively.

`CC(C(=O)O)c1ccc2c(c1)C(O)Cc1ccccc1O2` (stereo not given): the results for the ED50 in the series on Rattus norvegicus [1] and in the series filed under Mus musculus were more than 80 mg/kg and more than 100 mg/kg, respectively.

With `O=C(O)Cc1ccc2c(c1)Oc1ccccc1CC2O` (stereo not given), the ED50 was more than 80 mg/kg in the series on Rattus norvegicus [1] and more than 100 mg/kg in the series listed under Mus musculus.

Turning to `Cc1ccc2c(c1)C=Cc1cc(C(C)C(=O)O)ccc1S2` (stereo not given), the ED50 was more than 80 mg/kg with Rattus norvegicus [1] and more than 100 mg/kg in the series filed under Mus musculus.

For `O=C(O)Cc1ccc2c(c1)C(O)Cc1ccc(Cl)cc1O2` (stereo not given), the ED50 in the series on Rattus norvegicus [1] was more than 80 mg/kg; in the series listed under Mus musculus, more than 100 mg/kg.

`O=C(O)Cc1ccc2c(c1)C=Cc1cc(F)ccc1O2`: the figures for the ED50 with Rattus norvegicus [1] and in the series listed under Mus musculus were more than 80 mg/kg and more than 100 mg/kg, respectively.

As for `O=C(O)Cc1ccc2c(c1)Oc1ccccc1C=C2`, the ED50 in the series on Rattus norvegicus [1] is more than 80 mg/kg; in the series filed under Mus musculus, more than 100 mg/kg.

For `CC(C(=O)O)c1ccc2c(c1)C=Cc1ccccc1O2` (stereo not given), the values for the ED50 in the series with Rattus norvegicus [1] and in the series listed under Mus musculus were not below 80 mg/kg and more than 100 mg/kg, respectively.

As for `Cc1ccc2c(c1)C=Cc1cc(C(C)C(=O)O)ccc1O2` (stereo not given), the ED50 was more than 80 mg/kg with Rattus norvegicus [1] and more than 100 mg/kg in the series listed under Mus musculus.

For `Cc1ccc2c(c1)CC(O)c1cc(C(C)C(=O)O)ccc1S2` (stereo not given), the results for the ED50 with Rattus norvegicus [1] and in the series listed under Mus musculus were more than 80 mg/kg and more than 100 mg/kg, respectively.

For the compound `Cc1ccc2c(c1)CC(O)c1cc(C(C)C(=O)O)ccc1O2` (stereo not given), the ED50 with Rattus norvegicus [1] was more than 80 mg/kg; in the series filed under Mus musculus, more than 100 mg/kg.

`Cc1ccc2c(c1)CC(=O)c1cc(C(C)C(=O)O)ccc1O2` (stereo not given) [BERMOPROFEN]: the results for the ED50 in the series with Rattus norvegicus [4] and in the series filed under Mus musculus were 13.8 mg/kg and 6.51 mg/kg, respectively. This compound also came in with an LD50 in series [2] of 147 mg/kg.

With `COc1ccc2c(c1)c(CC(=O)O)c(C)n2C(=O)c1ccc(Cl)cc1` [INDOMETHACIN], the ED50 in the series listed under Rattus norvegicus [5] was 4.3 mg/kg; in the series listed under Rattus norvegicus [6] it was 0.22 mg/kg; in the series filed under Mus musculus, 0.62 mg/kg. Also, in series [2], the LD50 is 18.5 mg/kg. Also, the UD50 in the series on Rattus norvegicus [7] amounted to 8 mg/kg.
